Experimental data reported in BindingDB's records for doi:10.1021/jm970266p (Universidad Central De Venezuela, 1997).

Molecular target: T1, Falcipain 2 (Plasmodium falciparum, UniProt Q9N6S8)
T1 sequence (Q9N6S8 whole entry): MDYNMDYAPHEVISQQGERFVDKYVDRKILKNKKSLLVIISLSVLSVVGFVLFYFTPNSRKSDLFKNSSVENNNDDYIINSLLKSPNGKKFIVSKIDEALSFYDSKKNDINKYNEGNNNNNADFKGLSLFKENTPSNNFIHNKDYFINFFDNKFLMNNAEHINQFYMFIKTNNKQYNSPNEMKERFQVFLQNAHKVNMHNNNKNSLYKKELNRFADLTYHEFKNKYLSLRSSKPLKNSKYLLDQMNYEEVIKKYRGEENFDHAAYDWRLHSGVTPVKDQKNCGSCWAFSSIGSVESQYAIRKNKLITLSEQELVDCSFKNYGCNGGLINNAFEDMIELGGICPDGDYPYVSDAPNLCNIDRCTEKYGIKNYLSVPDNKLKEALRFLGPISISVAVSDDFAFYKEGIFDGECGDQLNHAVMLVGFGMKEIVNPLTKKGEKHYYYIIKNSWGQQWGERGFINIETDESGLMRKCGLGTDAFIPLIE
Assay: Inhibition of falcipain activity
How it was run: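 Soluble parasite extract containing falcipain (30 nM) preincubated 30 min at room temperature with compound (100× DMSO stocks) and 10 mM DTT in 0.1 M sodium acetate, pH 5.5. Z-Phe-Arg-AMC then added to 50 μM final. Fluorescence (ex 380, em 460 nm) followed continuously for 30 min. Rates compared with DMSO controls. Multiple concentrations tested in duplicate or triplicate; IC50 extrapolated from % control activity curves.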

Row | SMILES | IC50
1 | COc1ccc(C2CC(=O)C3Sc4cc(F)ccc4N=C3C2)cc1OC (centres undefined) [2-(3,4-Dimethoxy-phenyl)-7-fluoro-2,3-dihydro-1H,10H-phenothiazin-4-one] | 20 µM
2 | CC1(C)CC(=O)C2C(=Nc3ccc(Cl)cc3S2(=O)=O)C1 (centres undefined) [7-Chloro-2,2-dimethyl-5,5-dioxo-2,3,5,10-tetrahydro-1H-5lambda*6*-phenothiazin-4-one] | 5 µM
3 | O=C1CC(c2ccc(Cl)cc2Cl)CC2=Nc3ccc(F)cc3SC12 (centres undefined) [2-(2,4-Dichloro-phenyl)-7-fluoro-2,3-dihydro-1H,10H-phenothiazin-4-one] | 10 µM
4 | COc1cccc(C2CC(=O)C3C(=Nc4ccc(Cl)cc4S3(=O)=O)C2)c1OC (centres undefined) [7-Chloro-2-(2,3-dimethoxy-phenyl)-5,5-dioxo-2,3,5,10-tetrahydro-1H-5lambda*6*-phenothiazin-4-one] | 4 µM
5 | COc1ccc(C2CC(=O)C3C(=Nc4ccc(F)cc4S3(=O)=O)C2)cc1OC (centres undefined) [2-(3,4-Dimethoxy-phenyl)-7-fluoro-5,5-dioxo-2,3,5,10-tetrahydro-1H-5lambda*6*-phenothiazin-4-one] | 5 µM
6 | O=C1CC(c2ccc(Cl)cc2)CC2=Nc3ccc(Cl)cc3SC12 (centres undefined) [7-Chloro-2-(4-chloro-phenyl)-2,3-dihydro-1H,10H-phenothiazin-4-one] | 4 µM
7 | COc1ccc(C2CC(=O)C3Sc4cc(Cl)ccc4N=C3C2)cc1 (centres undefined) [7-Chloro-2-(4-methoxy-phenyl)-2,3-dihydro-1H,10H-phenothiazin-4-one] | 10 µM
8 | O=C1CC(c2ccccc2)CC2=Nc3ccc(Cl)cc3SC12 (centres undefined) [7-Chloro-2-phenyl-2,3-dihydro-1H,10H-phenothiazin-4-one] | 10 µM
9 | O=C1CC(c2ccc(Cl)cc2Cl)CC2=Nc3ccc(Cl)cc3S(=O)(=O)C12 (centres undefined) [7-Chloro-2-(2,4-dichloro-phenyl)-5,5-dioxo-2,3,5,10-tetrahydro-1H-5lambda*6*-phenothiazin-4-one] | 30 µM
10 | CC1(C)CC(=O)C2C(=Nc3ccc(F)cc3S2(=O)=O)C1 (centres undefined) [7-Fluoro-2,2-dimethyl-5,5-dioxo-2,3,5,10-tetrahydro-1H-5lambda*6*-phenothiazin-4-one] | 5 µM
11 | COc1cccc(C2CC(=O)C3Sc4cc(F)ccc4N=C3C2)c1OC (centres undefined) [2-(2,3-Dimethoxy-phenyl)-7-fluoro-2,3-dihydro-1H,10H-phenothiazin-4-one] | 20 µM
12 | COc1ccc(C2CC(=O)C3C(=Nc4ccc(Cl)cc4S3(=O)=O)C2)cc1 (centres undefined) [7-Chloro-2-(4-methoxy-phenyl)-5,5-dioxo-2,3,5,10-tetrahydro-1H-5lambda*6*-phenothiazin-4-one] | 30 µM
13 | O=C1CC(c2ccc(Cl)cc2)CC2=Nc3ccc(Cl)cc3S(=O)(=O)C12 (centres undefined) [7-Chloro-2-(4-chloro-phenyl)-5,5-dioxo-2,3,5,10-tetrahydro-1H-5lambda*6*-phenothiazin-4-one] | 4 µM
14 | O=C1CC(c2ccc(Cl)cc2Cl)CC2=Nc3ccc(Cl)cc3SC12 (centres undefined) [7-Chloro-2-(2,4-dichloro-phenyl)-2,3-dihydro-1H,10H-phenothiazin-4-one] | 10 µM
15 | COc1cccc(C2CC(=O)C3C(=Nc4ccc(F)cc4S3(=O)=O)C2)c1 (centres undefined) [7-Fluoro-2-(3-methoxy-phenyl)-5,5-dioxo-2,3,5,10-tetrahydro-1H-5lambda*6*-phenothiazin-4-one] | 5 µM

Further compounds by falling IC50, results first:

Row | IC50 | SMILES
16 | 30 µM | COc1ccc(C2CC(=O)C3Sc4cc(Cl)ccc4N=C3C2)cc1OC (centres undefined) [7-Chloro-2-(3,4-dimethoxy-phenyl)-2,3-dihydro-1H,10H-phenothiazin-4-one]
17 | 30 µM | CC1(C)CC(=O)C2Sc3cc(Cl)ccc3N=C2C1 (centres undefined) [7-Chloro-2,2-dimethyl-2,3-dihydro-1H,10H-phenothiazin-4-one]
18 | 20 µM | COc1cccc(C2CC(=O)C3Sc4cc(Cl)ccc4N=C3C2)c1 (centres undefined) [7-Chloro-2-(3-methoxy-phenyl)-2,3-dihydro-1H,10H-phenothiazin-4-one]
19 | 20 µM | O=C1CC(c2ccccc2)CC2=Nc3ccc(F)cc3SC12 (centres undefined) [7-Fluoro-2-phenyl-2,3-dihydro-1H,10H-phenothiazin-4-one]
20 | 20 µM | COc1cccc(C2CC(=O)C3Sc4cc(F)ccc4N=C3C2)c1 (centres undefined) [7-Fluoro-2-(3-methoxy-phenyl)-2,3-dihydro-1H,10H-phenothiazin-4-one]
21 | 10 µM | COc1cccc(C2CC(=O)C3Sc4cc(Cl)ccc4N=C3C2)c1OC (centres undefined) [7-Chloro-2-(2,3-dimethoxy-phenyl)-2,3-dihydro-1H,10H-phenothiazin-4-one]
22 | 5 µM | O=C1CC(c2ccc(Cl)cc2)CC2=Nc3ccc(F)cc3SC12 (centres undefined) [2-(4-Chloro-phenyl)-7-fluoro-2,3-dihydro-1H,10H-phenothiazin-4-one]
23 | 5 µM | O=C1CC(c2ccc(Cl)cc2)CC2=Nc3ccc(F)cc3S(=O)(=O)C12 (centres undefined) [2-(4-Chloro-phenyl)-7-fluoro-5,5-dioxo-2,3,5,10-tetrahydro-1H-5lambda*6*-phenothiazin-4-one]
24 | 4 µM | O=C1CC(c2ccccc2)CC2=Nc3ccc(Cl)cc3S(=O)(=O)C12 (centres undefined) [7-Chloro-5,5-dioxo-2-phenyl-2,3,5,10-tetrahydro-1H-5lambda*6*-phenothiazin-4-one]
